Consider 1 molecule from ChEMBL document CHEMBL4725346, “Syntheses and Evaluation of New Bisacridine Derivatives for Dual Binding of G-Quadruplex and i-Motif in Regulating Oncogene c-myc Expression” (J Med Chem, 2020).

The nature of data set [1]: Stabilization of 5'-FAM/3'-TAMRA labeled c-myc promoter i-motif DNA FPy33T (unknown origin) assessed as change in melting temperature at 1 uM by FRET assay (reference value: 53.2 degreeC). Put shortly: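 FRET melting of dual FAM/TAMRA-labelled FPy33T annealed in 1× BPES (30 mM potassium phosphate, 1 mM EDTA, 100 mM KCl), pH 5.5. Final 0.2 µM DNA with or without ligand. Excitation 470 nm, emission 530 nm, read every 1 °C over 37–99 °C. ΔTm taken against DNA alone.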

Data set [2] deals with Quadruplex DNA. The experiment in a line: Stabilization of 5'-FAM/3'-TAMRA labeled c-myc promoter G-quadruplex DNA FPu22T (unknown origin) assessed as change in melting temperature at 1 uM by FRET assay (reference value: 66.5 degreeC). The format is nucleic-acid assay. Put shortly:
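FRET melting of dual FAM/TAMRA-labelled FPu22T annealed in 10 mM Tris-HCl pH 7.4 with KCl. Final 0.2 µM DNA with or without ligand. Excitation 470 nm, emission 530 nm, read every 1 °C over 37–99 °C on a real-time PCR cycler. ΔTm = Tm(DNA+ligand) − Tm(DNA).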

Data set [3] is described as follows: Stabilization of c-myc promoter i-motif DNA Py33 (unknown origin) assessed as decrease in positive peak intensity at pH 5.5 measured at 288 nanometer by CD spectroscopy. In short, it runs like this: (§1)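 Py33 at 1 µM in 1× BPES pH 5.5 (pH 6.8 random-coil reference), with or without ligand. Annealed at 95 °C for 5 min, cooled, kept at 4 °C overnight. CD spectra in a 4 mm cuvette over 230–350 nm, three scans averaged, buffer-corrected; peaks followed at 288 and 260 nm.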

The nature of data set [4]: Stabilization of c-myc promoter i-motif DNA Py33 (unknown origin) assessed as reduction in appearance of random coil confirmation at pH 5.5 by CD spectroscopy. Put shortly: as §1
The subject of data set [5] is Quadruplex DNA. The experiment in a line: Stabilization of c-myc promoter G-quadruplex DNA Pu27 (unknown origin) assessed as effect on melting temperature at 5 uM by CD spectroscopy. The format is nucleic-acid assay. In short, it runs like this: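 CD melting: Pu27 diluted to 1 µM in 10 mM Tris-HCl, 5 mM KCl, pH 7.4, with or without ligand. Annealed at 95 °C for 5 min, slowly cooled, then heated at 1 °C/min while monitoring 260 nm. Tm obtained by curve fitting.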

Data set [6] in a line: Stabilization of c-myc promoter i-motif DNA Py33 (unknown origin) assessed as effect on melting temperature at 5 uM by CD spectroscopy. Put shortly: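 CD melting: Py33 at 1 µM in 1× BPES pH 6.4, with or without ligand. Annealed at 95 °C for 5 min, slowly cooled, then heated at 1 °C/min while monitoring 260 nm. Tm obtained by curve fitting.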
The subject of data set [7] is A549. In words: Antiproliferative activity against human A549 cells after 48 hrs by MTT assay. Format: functional, cell-based. The following applies: A549, 48 h. In short, it runs like this:
(§2)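 Cells seeded at 5.0×10^3 per well, pre-incubated 12 h at 37 °C, 5% CO2, then exposed to compounds for 48 h; DMSO-only control. MTT (2.5 mg/mL) added for 4 h, formazan dissolved in DMSO, absorbance at 570 nm. Each dose tested in triplicate; IC50 from percentage survival relative to negative control.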

In data set [8] the test system is Huh-7. The experiment in a line: Antiproliferative activity against human Huh-7 cells after 48 hrs by MTT assay. Format: functional, cell-based. The following applies: Huh-7, 48 h. In short, it runs like this:
as §2
(In general: Formazan colour is commonly taken as a measure of viable cells.)

Data set [9] can be described thus: Drug uptake in human SiHa cells. Format: ADME, cell-based.
Data set [10] deals with Quadruplex DNA. In words: Binding affinity to c-myc wild-type promoter G-quadruplex/i-motif (unknown origin) expressed in human SiHa cells assessed as reduction in c-myc transcription by measuring decrease in ratio of renilla/firefly luciferase activity after 48 hrs by dual-luciferase reporter assay. Format: cell-based. The following applies: dose microM 0.025-0.1, time 48.0 hrs. In short, it runs like this: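 SiHa cells transfected with 200 ng psiCHECK2 plasmid carrying wild-type, mutant or deleted c-myc promoter. Compounds added 8 h after transfection, then incubated 48 h at 37 °C. Cells washed with ice-cold PBS; Renilla/firefly activity ratio read by dual-luciferase assay.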

Data set [11] has as its system Quadruplex DNA. In words: Binding affinity to c-myc promoter G-quadruplex/i-motif in human SiHa cells assessed as reduction in c-myc mRNA level at 2.5 uM incubated for 24 hrs by qRT-PCR analysis. The format is cell-based. Further details: scale not given: the % may be the effect or the level left. Put shortly:
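SiHa cells at 0, 0.625, 1.25 and 2.5 μM for 24 h; DMSO control. Total RNA extracted with TRIzol. 1.5 μg RNA reverse-transcribed with oligo dT18 and M-MLV (42 °C 60 min). PCR of 30 cycles (95/58/72 °C), products run on 1.2% agarose. β-actin as internal control; three repeats.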
A general note: Real-time PCR tracks product formation cycle by cycle.

In data set [12] the test system is Quadruplex DNA. The experiment in a line: Binding affinity to c-myc promoter G-quadruplex/i-motif in human SiHa cells assessed as reduction in c-myc expression at 5 uM incubated for 24 hrs by Western blot analysis. Further details: scale not given: the % may be the effect or the level left. The format is cell-based. For orientation: Immunoblotting shows a protein as a band on a membrane.

Data set [13] has as its system SiHa. In words: Inhibition of colony formation in human SiHa cells at 0.5 to 2 uM incubated for 9 days by crystal violet staining. Format: functional, cell-based. To be noted: dose microM 0.5-2, time 9.0 day. In short, it runs like this: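 SiHa cells seeded at 500/well, pre-cultured 24 h at 37 °C/5% CO₂, then treated 9 days with compound at several concentrations. Cells washed with PBS, fixed 10 min in ice-cold methanol, stained 30 min with 0.5% crystal violet, dried and photographed.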

The test system of data set [14] is SiHa. In words: Induction of apoptosis in human SiHa cells assessed as early apoptotic cells at 1.2 uM after 24 hrs by annexin V/FITC-propidium iodide staining-based flow cytometric method ( Rvb = 0.3%). Format: functional.
Data set [15] concerns SiHa. The experiment in a line: Induction of apoptosis in human SiHa cells assessed as necrotic cells at 2.4 uM after 24 hrs by annexin V/FITC-propidium iodide staining-based flow cytometric method ( Rvb = 0.1%). Format: functional.
Data set [16] has as its system SiHa. In words: Induction of apoptosis in human SiHa cells assessed as decrease in caspase-7 level incubated for 24 hrs by Western blot analysis. The format is functional, cell-based. To be noted: dose microM 0.6-2.4, time 24.0 hrs.
Data set [17] deals with SiHa. The experiment in a line: Antitumor activity against human SiHa cells xenografted in BALB/c nude mouse assessed as reduction in tumor volume at 15 mg/kg, ip administered once per 2 days for 18 days (reference value: 750 mm3). Format: functional. The following applies: time 18 day. In short, it runs like this: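 SiHa tumor fragments from donor xenografts (grown to about 1,000 mm³) implanted in the underarm of female BALB/c nude mice; six per group. Dosed ip once every two days for 18 days, saline as negative control, cisplatin 0.2 mg/kg as positive control. Tumor volume = length × width²/2. Tumors weighed at sacrifice.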

Data set [18] is described as follows: Toxicity in BALB/c nude mouse xenografted with human SiHa cells assessed as effect on body weight at 15 mg/kg, ip administered once per 2 days for 18 days. Format: organism-based. To be noted: in vivo, 432 h, time 18 day. Put shortly: (§3)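 SiHa tumour fragments passaged from donor mice implanted in the underarm of female BALB/c nude mice (six per group). Compound given at 15 mg/kg ip once every two days for 18 days, with saline and cisplatin 0.2 mg/kg control groups. Body weight recorded every two days; at day 18 mice were sacrificed and organs weighed.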

A short description of data set [19]: Toxicity in BALB/c nude mouse xenografted with human SiHa cells assessed as effect on heart weight at 15 mg/kg, ip administered once per 2 days for 18 days. The format is organism-based. To be noted: in vivo, 432 h, time 18 day. In short, it runs like this:
as §3

Data set [20] is described as follows: Toxicity in BALB/c nude mouse xenografted with human SiHa cells assessed as effect on kidney weight at 15 mg/kg, ip administered once per 2 days for 18 days. Format: organism-based. The following applies: in vivo, 432 h, time 18 day. Put shortly: as §3

Activity calls are given as the source filed them. The calls are words filed in the database; no cut-off is given here.

On to `Cc1ccc2nc3ccc(C)cc3c(NCCCNCCNCCCNc3c4cc(C)ccc4nc4ccc(C)cc34)c2c1`, for which the ΔTm in data set [1] came to 11 °C; in data set [2], 9.9 °C. For the same molecule, the outcome in [3], in data set [4], in [5] and in data set [6] was Active. Also, the results for the 50% inhibitory concentration (IC50) in [7] and in data set [8] were 180 nM and 160 nM, respectively. Moreover, in data set [9], the Drug uptake entry is on record as “Active”. The Activity result in [10] is “Dose-dependent effect”; in [11] it was under 76.9%; in [12], under 92.2%; in data set [14], 43.2%; in data set [15], 5.5%; in [16], “Dose-dependent effect”. Also, the Activity in [17] is given as 450 mm3; in data set [18] it was “Non-Toxic”; in data set [19] it was “Non-Toxic”; in data set [20] it was “Non-Toxic”. The inhibition result in data set [13] was “Active”.

What is called ΔTm is the change in melting temperature against a reference sample. The term IC50 denotes the point on the concentration scale where inhibition reaches its midpoint.
